Consider eight compounds from ChEMBL document CHEMBL1121884, “Piperazinylquinoxalines with central serotoninmimetic activity” (1981).

Holding throughout (assay type): functional
Test [1] concerns the target Sodium-dependent serotonin transporter (Rattus norvegicus) (UniProt P31652). Briefly: Serotonin neuronal reuptake blocking activity was determined by the antagonism of the head twitch response induced in rats. More on the design: concentration or dose not given beside the values. The gist of the method:
(§1)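 Female Sprague-Dawley rats (150-250 g) dosed ip with compound (1% methylcellulose vehicle, dose as base weight), then p-chloromethamphetamine 6.0 mg/kg ip 1 h later; head twitches observed 30 min after PCMA; scored as rats not twitching; usually six rats per dose; ED50 = dose antagonizing PCMA head twitch in 50% of animals, with 95% confidence limits.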

Test [2] has as its target T1, Serotonin (5-HT) receptor (Rattus norvegicus) (UniProt P35563+P35365+P32305+P31388+Q9JJ16+P28564+P30994+Q62758+P08909+P14842+P30940+P35364+P19327+P28565). Briefly: (§2) Ability to elicit head twitches in rats (a serotonin mimetic response). Also on record: concentration or dose not given beside the values. The gist of the method:
(§3)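 Female Sprague-Dawley rats (150-250 g), compound given ip in 1% methylcellulose vehicle, dose as base weight; quantal scoring of rats showing at least one head twitch during a 2-min observation beginning 30 min after dosing; usually six rats per dose level; vehicle controls run.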

Test [3] has as its target T1, Serotonin (5-HT) receptor (Rattus norvegicus). The test is described as §2. More on the design: concentration or dose not given beside the values. The method, boiled down:
as §3
The source holds these as a separate data set.

Test [4] has as its system Rattus norvegicus. Briefly: Serotonin neuronal reuptake blocking activity was determined by the antagonism of the head twitch response induced by treatment of rats with p-chloromethamphetamine (PCMA) after 4 mg/kg of ip administration. Particulars: route intraperitoneal. The method, boiled down: as §1
For test [5], the system named is Rattus norvegicus. In words: Serotonin neuronal reuptake blocking activity was determined by the antagonism of the head twitch response induced by treatment of rats with p-chloromethamphetamine (PCMA) after 0.4 mg/kg of ip administration. The note with it: route intraperitoneal. The gist of the method:
as §1

Test [6] concerns the target T1, Serotonin (5-HT) receptor (Rattus norvegicus). Described as §2. More on the design: concentration or dose not given beside the values. The gist of the method: as §3
The source holds these as a separate data set.

Test [7] deals with Rattus norvegicus. Briefly: Ability to elicit head twitches in rats a response characteristic of a serotonin mimetic action in the central nervous system was measured after 3 mg/kg of ip administration; 11/36. Particulars: route intraperitoneal. The gist of the method:
as §3

Test [8] has as its system Rattus norvegicus. In words: Serotonin neuronal reuptake blocking activity was determined by the antagonism of the head twitch response induced by treatment of rats with p-chloromethamphetamine (PCMA) after 1.0 mg/kg of ip administration; 5/36. The note with it: route intraperitoneal. The method, boiled down:
as §1

In test [9] the test system is Rattus norvegicus. Briefly: Serotonin neuronal reuptake blocking activity was determined by the antagonism of the head twitch response induced by treatment of rats with p-chloromethamphetamine (PCMA) after 3 mg/kg of ip administration; 13/36. The note with it: route intraperitoneal. The method, boiled down: as §1
For test [10], the system named is Rattus norvegicus. Briefly: Ability to elicit head twitches in rats a response characteristic of a serotonin mimetic action in the central nervous system was measured after 1 mg/kg of ip administration; 5/36. Particulars: route intraperitoneal. The method, boiled down: as §3
The test system of test [11] is Rattus norvegicus. Briefly: Serotonin neuronal reuptake blocking activity was determined by the antagonism of the head twitch response induced in rats with p-chloromethamphetamine (PCMA) after 9 mg/kg of ip administration; 24/36. The note with it: route intraperitoneal. The method, boiled down:
as §1

Test [12] relates to Rattus norvegicus. In words: Serotonin neuronal reuptake blocking activity was determined by the antagonism of the head twitch response induced by treatment of rats with p-chloromethamphetamine (PCMA) after 0.4 mg/kg of ip administration; 6/10. Particulars: route intraperitoneal. The method, boiled down: (§4)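 Female Sprague-Dawley rats (150-250 g) dosed ip with compound in 1% methylcellulose vehicle. p-Chloromethamphetamine 6.0 mg/kg ip was given 1 h later, and head movements were observed 30 min after that. Scored as number of rats not showing head twitches. Six rats per dose unless otherwise noted. Doses expressed as base weight.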

In test [13] the test system is Rattus norvegicus. In words: Serotonin neuronal reuptake blocking activity was determined by the antagonism of the head twitch response induced in rats with p-chloromethamphetamine (PCMA) after 40 mg/kg of ip administration;9/10. The note with it: route intraperitoneal. The method, boiled down:
as §4

Test [14] has as its system Rattus norvegicus. Briefly: Ability to elicit head twitches in rats a response characteristic of a serotonin mimetic action in the central nervous system after 40 mg/kg of ip administration; 3/10. The note with it: route intraperitoneal.
Test [15] concerns Rattus norvegicus. In words: Ability to elicit head twitches in rats a response characteristic of a serotonin mimetic action in the central nervous system was measured after 0.4 mg/kg of ip administration; 0/10. Particulars: route intraperitoneal.
Test [16] concerns Rattus norvegicus. Briefly: Serotonin neuronal reuptake blocking activity was determined by the antagonism of the head twitch response induced by treatment of rats with p-chloromethamphetamine (PCMA) after 4 mg/kg of ip administration; 7/10. Particulars: route intraperitoneal. The gist of the method:
as §4

The subject of test [17] is Rattus norvegicus. Briefly: Ability to elicit head twitches in rats a response characteristic of a serotonin mimetic action in the central nervous system was measured after 4 mg/kg of ip administration; 2/10. Particulars: route intraperitoneal.
In test [18] the target is Sodium-dependent serotonin transporter (Rattus norvegicus) (UniProt P31652). In words: (§5) Serotonin neuronal reuptake blocking activity was determined by the antagonism of the head twitch response induced by treatment of rats. Also on record: concentration or dose not given beside the values. The gist of the method: as §1
The target is the same in test [19]. The description is as §5. More on the design: concentration or dose not given beside the values. The method, boiled down:
as §1
This is another data set of the same source.

Test [20] has as its system Rattus norvegicus. Briefly: Serotonin neuronal reuptake blocking activity was determined by the antagonism of the head twitch response induced in rats with p-chloromethamphetamine (PCMA) after 40 mg/kg of ip administration; 2/4. The note with it: route intraperitoneal. The gist of the method:
as §1

Test [21] deals with Rattus norvegicus. In words: Serotonin neuronal reuptake blocking activity was determined by the antagonism of the head twitch response induced by treatment of rats with p-chloromethamphetamine (PCMA) after 0.67 mg/kg of ip administration. Particulars: route intraperitoneal. The gist of the method:
as §1

Test [22] deals with Rattus norvegicus. Briefly: Ability to elicit head twitches in rats a response characteristic of a serotonin mimetic action in the central nervous system was measured after 2.0 mg/kg of ip administration. Particulars: route intraperitoneal. The method, boiled down:
as §3

Test [23] concerns Rattus norvegicus. Briefly: Ability to elicit head twitches in rats a response characteristic of a serotonin mimetic action in the central nervous system was measured after 0.67 mg/kg of ip administration. Particulars: route intraperitoneal. The method, boiled down:
as §3

Test [24] deals with Rattus norvegicus. Briefly: Ability to elicit head twitches in rats a response characteristic of a serotonin mimetic action in the central nervous system after 6.0 mg/kg of ip administration. The note with it: route intraperitoneal. The method, boiled down: as §3
The test system of test [25] is Rattus norvegicus. Briefly: Serotonin neuronal reuptake blocking activity was determined by the antagonism of the head twitch response induced in rats with p-chloromethamphetamine (PCMA) after 6.0 mg/kg of ip administration. Particulars: route intraperitoneal. The gist of the method: as §1
The test system of test [26] is Rattus norvegicus. In words: Serotonin neuronal reuptake blocking activity was determined by the antagonism of the head twitch response induced by treatment of rats with p-chloromethamphetamine (PCMA) after 2 mg/kg of ip administration. Particulars: route intraperitoneal. The method, boiled down: as §1
Test [27] relates to Rattus norvegicus. In words: Serotonin neuronal reuptake blocking activity was determined by the antagonism of the head twitch response induced in rats with p-chloromethamphetamine (PCMA) after 40 mg/kg of ip administration; 8/12. The note with it: route intraperitoneal. The gist of the method: as §1
Test [28] relates to Rattus norvegicus. In words: Serotonin neuronal reuptake blocking activity was determined by the antagonism of the head twitch response induced by treatment of rats with p-chloromethamphetamine (PCMA) after 4 mg/kg of ip administration; 2/12. Particulars: route intraperitoneal. The method, boiled down:
as §1

The test system of test [29] is Rattus norvegicus. In words: Serotonin neuronal reuptake blocking activity was determined by the antagonism of the head twitch response induced by treatment of rats with p-chloromethamphetamine (PCMA) after 0.4 mg/kg of ip administration; 1/12. Particulars: route intraperitoneal. The gist of the method:
as §1

For test [30], the system named is Rattus norvegicus. Briefly: Ability to elicit head twitches in rats a response characteristic of a serotonin mimetic action in the central nervous system was measured after 0.4 mg/kg of ip administration; 0/12. Particulars: route intraperitoneal. The method, boiled down: as §3
Test [31] concerns Rattus norvegicus. In words: Ability to elicit head twitches in rats a response characteristic of a serotonin mimetic action in the central nervous system after 40 mg/kg of ip administration; 0/12. The note with it: route intraperitoneal. The method, boiled down: as §3
The subject of test [32] is Rattus norvegicus. Briefly: Ability to elicit head twitches in rats a response characteristic of a serotonin mimetic action in the central nervous system was measured after 4 mg/kg of ip administration; 4/12. Particulars: route intraperitoneal. The gist of the method:
as §3

Test [33] relates to Rattus norvegicus. In words: Serotonin neuronal reuptake blocking activity was determined by the antagonism of the head twitch response induced in rats with p-chloromethamphetamine (PCMA) after 40 mg/kg of ip administration. The note with it: route intraperitoneal. The method, boiled down: as §4
For test [34], the system named is Rattus norvegicus. Briefly: Ability to elicit head twitches in rats a response characteristic of a serotonin mimetic action in the central nervous system was measured after 5 mg/kg of ip administration. Particulars: route intraperitoneal. The gist of the method: as §3
Test [35] relates to Rattus norvegicus. In words: Ability to elicit head twitches in rats a response characteristic of a serotonin mimetic action in the central nervous system after 20 mg/kg of ip administration. The note with it: route intraperitoneal. The gist of the method:
as §3

The subject of test [36] is Rattus norvegicus. Briefly: Ability to elicit head twitches in rats a response characteristic of a serotonin mimetic action in the central nervous system was measured after 1.2 mg/kg of ip administration. Particulars: route intraperitoneal. The method, boiled down:
as §3

Molecules are shown by their SMILES.

Chain of Sodium-dependent serotonin transporter (Rattus norvegicus) (P31652 whole entry): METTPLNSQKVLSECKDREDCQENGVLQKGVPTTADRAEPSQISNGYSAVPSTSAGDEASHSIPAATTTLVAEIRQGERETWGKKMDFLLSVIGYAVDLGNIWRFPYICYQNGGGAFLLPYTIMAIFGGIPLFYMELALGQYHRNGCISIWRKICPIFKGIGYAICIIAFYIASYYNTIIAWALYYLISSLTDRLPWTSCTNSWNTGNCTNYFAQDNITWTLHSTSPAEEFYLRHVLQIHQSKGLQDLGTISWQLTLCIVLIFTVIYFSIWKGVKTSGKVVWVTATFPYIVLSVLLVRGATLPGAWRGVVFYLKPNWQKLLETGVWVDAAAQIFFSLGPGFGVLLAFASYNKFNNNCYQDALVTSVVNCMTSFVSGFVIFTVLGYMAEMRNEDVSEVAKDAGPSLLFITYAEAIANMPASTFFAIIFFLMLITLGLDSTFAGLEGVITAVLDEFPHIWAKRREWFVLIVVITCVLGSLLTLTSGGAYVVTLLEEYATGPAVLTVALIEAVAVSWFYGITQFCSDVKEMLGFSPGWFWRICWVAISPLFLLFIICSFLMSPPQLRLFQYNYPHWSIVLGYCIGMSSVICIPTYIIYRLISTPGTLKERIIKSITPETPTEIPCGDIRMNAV

On to `Nc1ccc2nc(N3CCNCC3)cnc2c1`, for which the values for the PCMA antagonism (in test [1]; in the test with Rattus norvegicus [4]; in the test on Rattus norvegicus [5]) were 3, 4 and 2, respectively. Also, the Activity amounted to 0 in test [2], 2 in test [3] and 1 in test [6].

Consider `N#Cc1ccc2nc(N3CCNCC3)cnc2c1`, for which the Activity came out at 11 in the test with Rattus norvegicus [7] and 5 in the test on Rattus norvegicus [10]. Also, the PCMA antagonism was determined as 5 in the test with Rattus norvegicus [8], 13 with Rattus norvegicus [9] and 24 in the test on Rattus norvegicus [11].

Regarding `Cl.FC(F)(F)c1ccc2nc(N3CCNCC3)cnc2c1`, the figures for the PCMA antagonism with Rattus norvegicus [12], with Rattus norvegicus [13] and in the test on Rattus norvegicus [16] were 6, 9 and 7, respectively. The Activity in the test with Rattus norvegicus [14] is given as 3; in the test with Rattus norvegicus [15], 0; in the test with Rattus norvegicus [17], 2.

In the case of `Cl.Clc1cccc2nc(N3CCNCC3)cnc12`, the Activity is 0 in test [2], 2 in test [3] and 0 in [6]. The PCMA antagonism in test [18] was found to be 0; in test [19], 0; with Rattus norvegicus [20], 2.

For the compound `Cl.O=[N+]([O-])c1ccc2ncc(N3CCNCC3)nc2c1`, the PCMA antagonism in the test on Rattus norvegicus [21] worked out at 2; in the test on Rattus norvegicus [25] it was 4; with Rattus norvegicus [26], 5. The Activity in the test with Rattus norvegicus [22] is listed as 0; with Rattus norvegicus [23], 1; in the test with Rattus norvegicus [24], 0.

With `Cc1ccc2nc(N3CCNCC3)cnc2c1.Cl`, the PCMA antagonism is recorded as 8 in the test on Rattus norvegicus [27], 2 in the test with Rattus norvegicus [28] and 1 with Rattus norvegicus [29]. Besides, the Activity in the test on Rattus norvegicus [30] was 0; with Rattus norvegicus [31], 0; in the test with Rattus norvegicus [32], 4.

`Cl.FC(F)(F)c1ccc2nc(N3CCNCC3)c(Sc3ccccc3)nc2c1`: the Activity in test [2] was determined as 0; in [3], 2; in test [6] it was 2. Also, the PCMA antagonism in test [18] was found to be 1; in the test on Rattus norvegicus [33] it was 0; in [19] it was 0.

For `Cl.Clc1nc2ccccc2nc1N1CCNCC1`, the Activity in the test on Rattus norvegicus [34] is listed as 3; in the test with Rattus norvegicus [35], 1; with Rattus norvegicus [36], 2.
